In ChEMBL document CHEMBL1134534, “Phenylpiperazinylalkylamino substituted pyridazinones as potent alpha(1) adrenoceptor antagonists” (J Med Chem, 2001):
The source made the active and inactive calls. No cut-off for these calls is given here.

Key:
[1] = target: T1, Alpha-1D adrenergic receptor (Homo sapiens, UniProt P25100); experiment: Binding affinity towards human cloned alpha-1D-adrenoceptor using [3H]prazosin as radioligand
T1 sequence (P25100 whole entry): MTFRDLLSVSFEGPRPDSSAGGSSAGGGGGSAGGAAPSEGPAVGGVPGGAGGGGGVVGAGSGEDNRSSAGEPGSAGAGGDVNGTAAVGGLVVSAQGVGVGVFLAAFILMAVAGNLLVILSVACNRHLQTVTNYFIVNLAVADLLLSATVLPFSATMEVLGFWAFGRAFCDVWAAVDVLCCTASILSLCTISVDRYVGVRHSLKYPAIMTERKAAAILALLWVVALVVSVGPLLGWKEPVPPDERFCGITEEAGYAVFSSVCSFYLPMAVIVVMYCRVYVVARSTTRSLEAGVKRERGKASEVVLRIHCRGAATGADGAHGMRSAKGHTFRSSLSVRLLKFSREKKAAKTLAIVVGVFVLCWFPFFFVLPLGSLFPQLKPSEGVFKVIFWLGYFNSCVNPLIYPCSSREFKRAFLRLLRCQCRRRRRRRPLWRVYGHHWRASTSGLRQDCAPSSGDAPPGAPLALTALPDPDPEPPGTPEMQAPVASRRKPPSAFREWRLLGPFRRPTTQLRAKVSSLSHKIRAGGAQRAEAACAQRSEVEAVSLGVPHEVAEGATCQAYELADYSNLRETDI

[2] = target: T2, 5-hydroxytryptamine receptor 1A (Homo sapiens, UniProt P08908); experiment: Binding affinity towards human cloned 5-hydroxytryptamine 1A receptor using [3H]8-OH-DPAT as radioligand
T2 sequence (P08908 whole entry): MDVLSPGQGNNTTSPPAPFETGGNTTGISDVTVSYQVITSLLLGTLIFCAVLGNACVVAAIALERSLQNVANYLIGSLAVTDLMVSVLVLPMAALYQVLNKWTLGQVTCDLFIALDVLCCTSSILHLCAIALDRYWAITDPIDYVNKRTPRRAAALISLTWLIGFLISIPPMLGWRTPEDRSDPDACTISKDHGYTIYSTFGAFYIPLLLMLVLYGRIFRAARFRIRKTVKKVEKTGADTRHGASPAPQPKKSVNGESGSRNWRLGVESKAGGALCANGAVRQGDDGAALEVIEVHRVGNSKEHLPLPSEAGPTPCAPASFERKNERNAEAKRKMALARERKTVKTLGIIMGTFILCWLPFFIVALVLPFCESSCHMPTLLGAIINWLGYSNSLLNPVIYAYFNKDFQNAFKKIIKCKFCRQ

[3] = target: T3, Alpha-1A adrenergic receptor (Homo sapiens) (UniProt P35348); experiment: Experimental binding affinity for alpha-1A-adrenergic receptor
T3 sequence (whole entry): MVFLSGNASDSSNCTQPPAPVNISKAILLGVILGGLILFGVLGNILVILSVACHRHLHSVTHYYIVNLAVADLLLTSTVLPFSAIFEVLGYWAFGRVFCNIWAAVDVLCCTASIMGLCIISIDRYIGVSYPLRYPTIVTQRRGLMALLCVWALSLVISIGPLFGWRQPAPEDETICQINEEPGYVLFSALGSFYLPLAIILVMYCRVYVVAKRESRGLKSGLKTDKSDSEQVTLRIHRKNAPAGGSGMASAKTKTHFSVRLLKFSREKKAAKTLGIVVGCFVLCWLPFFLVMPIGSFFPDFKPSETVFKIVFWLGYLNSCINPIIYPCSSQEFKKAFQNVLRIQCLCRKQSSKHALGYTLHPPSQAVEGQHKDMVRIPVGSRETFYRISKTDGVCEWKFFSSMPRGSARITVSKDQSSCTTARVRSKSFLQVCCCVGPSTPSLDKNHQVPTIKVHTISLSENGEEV
How it was run: (§1)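 Membranes (30 µg protein) from CHO cells stably transfected with each human α1 subtype. Nonspecific binding defined with 10 µM phentolamine. Filtration. IC50 from curve fit, converted to Ki by Cheng–Prusoff. Triplicates; 2–3 experiments.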

[4] = target: T4, Alpha-1D adrenergic receptor (Homo sapiens) (UniProt P25100); experiment: Experimental binding affinity for alpha-1D-adrenergic receptor; how it was run: as §1
T4 sequence (whole entry): T1 sequence (P25100 whole entry)

[5] = target: T5, Alpha-1B adrenergic receptor (Homo sapiens) (UniProt P35368); experiment: Experimental binding affinity for alpha-1B-adrenergic receptor; how it was run: as §1
T5 sequence (whole entry): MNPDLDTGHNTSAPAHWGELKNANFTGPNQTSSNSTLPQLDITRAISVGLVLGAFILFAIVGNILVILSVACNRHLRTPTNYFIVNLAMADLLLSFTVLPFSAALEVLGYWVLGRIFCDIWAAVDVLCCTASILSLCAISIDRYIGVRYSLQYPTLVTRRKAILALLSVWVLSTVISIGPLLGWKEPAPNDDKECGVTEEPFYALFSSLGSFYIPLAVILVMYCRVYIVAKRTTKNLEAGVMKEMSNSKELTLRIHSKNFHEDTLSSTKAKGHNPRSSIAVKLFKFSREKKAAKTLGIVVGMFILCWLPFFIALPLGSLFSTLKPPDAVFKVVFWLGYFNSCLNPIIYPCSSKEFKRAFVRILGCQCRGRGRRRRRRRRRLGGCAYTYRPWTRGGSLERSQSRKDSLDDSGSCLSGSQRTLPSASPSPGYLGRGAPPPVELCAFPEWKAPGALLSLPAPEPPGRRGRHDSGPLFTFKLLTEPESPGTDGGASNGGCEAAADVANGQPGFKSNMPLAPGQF

[6] = target: T6, Alpha-1B adrenergic receptor (Homo sapiens, UniProt P35368); experiment: Binding affinity towards human cloned alpha-1B-adrenoceptor using [3H]prazosin as radioligand
T6 sequence (P35368 whole entry): T5 sequence (whole entry)

[7] = target: T7, Alpha-1A adrenergic receptor (Homo sapiens, UniProt P35348); experiment: Binding affinity towards human cloned alpha-1A-adrenoceptor using [3H]prazosin as radioligand
T7 sequence (P35348 whole entry): T3 sequence (whole entry)

[8] = target: T8, 5-hydroxytryptamine receptor 1A (Homo sapiens) (UniProt P08908); experiment: Percent of maximum effect on binding of [35S]GTP-gamma-S, to HeLa cell membranes expressing the human 5-hydroxytryptamine 1A receptor; assay type: functional
T8 sequence (whole entry): T2 sequence (P08908 whole entry)
How it was run: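 [35S]GTPγS binding on human 5-HT1A-expressing HeLa membranes, with 30 µM GDP, compound 100 µM–0.1 nM, 20 min then 30 min at 30 °C. Stimulation given as percent increase over basal, with the maximal 5-HT response set to 100%. Emax taken from the nonlinear curve fit; 2–3 experiments.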

[9] = target: T2, 5-hydroxytryptamine receptor 1A; experiment: Ability to influence the binding of [35S]GTP-gamma-S, to HeLa cell membranes expressing the human 5-hydroxytryptamine 1A receptor; assay type: functional
How it was run: (§2)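 Membranes from HeLa cells stably expressing human 5-HT1A, in 20 mM HEPES, 3 mM MgSO4, 120 mM NaCl pH 7.4. Preincubated 20 min at 30 °C with 30 µM GDP and compound (100 µM to 0.1 nM), then [35S]GTPγS (150–250 pM) added for a further 30 min at 30 °C. Nonspecific binding defined with 10 µM GTPγS. Filtration, scintillation counting. pEC50 from nonlinear curve fit; 2–3 experiments.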

[10] = target: T8, 5-hydroxytryptamine receptor 1A (Homo sapiens); experiment: Ability to influence the binding of [35S]GTP-gamma-S, to HeLa cell membranes expressing the human 5-hydroxytryptamine 1A receptor; Not active; assay type: functional; how it was run: as §2

Row | SMILES | Ki [1] [nM] | Ki [2] [nM] | pK1a [3] | pK1d [4] | pK1b [5] | Ki [6] [nM] | Ki [7] [nM] | Effect [8] [%] | EC50 [9] [nM] | NA [10]
1 | COc1ccccc1N1CCN(CCNc2cc(-c3ccccc3)nn(C)c2=O)CC1 | 11.8 | 14 | 9.66 | 7.93 | 8.7 | 2.01 | 0.22 |  |  | 
2 | COc1ccccc1N1CCN(CCCNc2c(C(C)=O)c(C)nn(C)c2=O)CC1 | 34.5 | 1.48 | 9.09 | 7.46 | 7.27 | 53.4 | 0.89 | 17 | 1.58 | 
3 | COc1ccccc1N1CCN(CCNc2cc(C)nn(C)c2=O)CC1 | 17.7 | 32.1 | 7.73 | 7.75 | 7.48 | 33.1 | 18.6 |  |  | 
4 | COc1ccc(Cl)cc1N1CCN(CCCNc2c(C(C)=O)c(-c3ccccc3)nn(C)c2=O)CC1 | 3.92 | 1000 | 8.64 | 8.41 | 8.85 | 1.44 | 0.44 |  |  | 
5 | COc1ccccc1N1CCN(CCCNc2cc(-c3ccccc3)nn(C)c2=O)CC1 | 11.8 | 127 | 8.59 | 7.93 | 8.26 | 5.51 | 2.59 |  |  | 
6 | COc1ccccc1N1CCN(c2c(C(C)=O)c(-c3ccccc3)nn(C)c2=O)CC1 | > 10000 | > 1000 | 6.79 | 5 | 6.59 | 259 | 163 |  |  | 
7 | CC(=O)c1c(-c2ccccc2)nn(C)c(=O)c1NCCN1CCN(c2ccccc2Cl)CC1 | 0.25 | 11.6 | 9.52 | 9.6 | 9.12 | 0.75 | 0.3 |  |  | 
8 | COc1ccccc1N1CCN(CCCNc2c(C(C)=O)c(-c3ccccc3)nn(C)c2=O)CC1 | 4.32 | 134 | 8.82 | 8.37 | 7.69 | 20.3 | 1.51 |  |  | 
9 | CC(=O)c1c(-c2ccccc2)nn(C)c(=O)c1NCCN1CCN(c2ccccc2F)CC1 | 0.49 | 24.1 | 9.49 | 9.31 | 8.42 | 3.77 | 0.32 |  |  | 
10 | COc1ccc(Cl)cc1N1CCN(CCCCNc2c(C(C)=O)c(C)nn(C)c2=O)CC1 | 5.96 | 1.39 | 8.52 | 8.3 | 7.39 | 49.1 | 2.99 |  |  | 
11 | CCC(=O)c1c(-c2ccccc2)nn(C)c(=O)c1NCCN1CCN(c2ccccc2OC)CC1 | 0.25 | 4.06 | 9.72 | 9.6 | 8.84 | 1.45 | 0.19 | 19 | 2.51 | 
12 | COc1ccc(Cl)cc1N1CCN(CCCNc2cc(-c3ccccc3)nn(C)c2=O)CC1 | 2.92 | > 1000 | 8.7 | 8.53 | 8.7 | 2.01 | 2 |  |  | 
13 | COc1ccc(Cl)cc1N1CCN(CCNc2cc(-c3ccccc3)nn(C)c2=O)CC1 | 1.07 | 322 | 9 | 8.97 | 8.75 | 1.76 | 1 |  |  | 
14 | COc1ccccc1N1CCN(CCNc2c(C(C)=O)c(C)nn(C)c2=O)CC1 | 3.2 | 13 | 8.64 | 8.5 | 7.3 | 49.8 | 2.29 |  |  | 
15 | COc1ccc(Cl)cc1N1CCN(CCNc2c(C(C)=O)c(-c3ccccc3)nn(C)c2=O)CC1 | 0.41 | 76.2 | 9.55 | 9.39 | 8.4 | 3.95 | 0.28 |  |  | 
16 | CCCN(CCC)C1CCc2cccc(O)c2C1 (centres undefined) [8-OH-DPAT] |  |  |  |  |  | 5980 |  | 100 |  | 
17 | COc1ccccc1N1CCN(CCNc2c(C(=O)C(C)C)c(-c3ccccc3)nn(C)c2=O)CC1 | 0.43 | 10.2 | 9.74 | 9.37 | 9.19 | 0.64 | 0.18 |  |  | inactive
18 | COc1ccc(Cl)cc1N1CCN(CCCNc2c(C(C)=O)c(C)nn(C)c2=O)CC1 | 5.34 | 11.2 | 9.29 | 8.27 | 8.1 | 8.04 | 0.53 |  |  | 
19 | COc1ccccc1N1CCN(CCNc2c(C(C)=O)c(-c3ccccc3)nn(C)c2=O)CC1 | 0.13 | 2.47 | 9.46 | 9.89 | 8.48 | 3.29 | 0.63 |  |  | inactive
